Format in all cases: functional, organism-based
Assay [1] concerns Bacillus cereus. Nature of the assay: Antimicrobial activity against Bacillus cereus El-U 8180 at 200 ug/ml. The method in brief:
(§1)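 Filter paper disk diffusion on nutrient agar seeded with the test bacterium. Disks were soaked in the test solution for 30 s, then placed on the agar surface. Plates were incubated at 30 °C for 2 days. Five replicates were run per compound at each concentration. Ampicillin at 200 and 400 μg/mL served as the reference.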

The test system of assay [2] is Bacillus cereus. The assay can be described thus: Antimicrobial activity against Bacillus cereus El-U 8180 at 400 ug/ml. The method in brief: as §1
Assay [3] deals with Serratia sp. Nature of the assay: Antimicrobial activity against Serratia El-U 9213 at 200 ug/ml. The method in brief: as §1
In assay [4] the test system is Serratia sp. Nature of the assay: Antimicrobial activity against Serratia El-U 9213 at 400 ug/ml. The procedure, abridged:
as §1

The structures appear in SMILES notation. The source made the active and inactive calls. The rule behind the calls is not given here.

Regarding `CC1=C2C[C@@]3(C)C(=C[C@H]2OC1=O)[C@H](O)CC[C@@H]3C`, the result in assay [1] and in assay [2] was Active. The outcome in assay [3] and in assay [4] was inactive.
Take `CC1=C2C[C@@]3(C)C(=C[C@@]2(O)OC1=O)[C@H](O)CC[C@@H]3C`: the result in assay [1], in assay [2], in assay [3] and in assay [4] was Active.
For `CC1=C2C[C@]3(C)[C@@H](C)CC[C@H]4O[C@]43C[C@@]2(O)OC1=O`, the result in assay [1], in assay [2], in assay [3] and in assay [4] was Active.
With `CO[C@@]12C[C@@]34O[C@@H]3CC[C@H](C)[C@@]4(C)CC1=C(C)C(=O)O2`, the outcome in assay [1] and in assay [2] was Active. Also, the outcome in assay [3] and in assay [4] was inactive.
On to `CO[C@@]12C[C@@H]3C(=O)CC[C@H](C)[C@@]3(C)CC1=C(C)C(=O)N2`, for which the result in assay [1] and in assay [2] was Active. The outcome in assay [3] and in assay [4] was inactive.
For `CO[C@@]12C=C3[C@H](O)CC[C@H](C)[C@@]3(C)CC1=C(C)C(=O)O2`, the result in assay [1], in assay [2], in assay [3] and in assay [4] was Active.

The values above are taken from ChEMBL document CHEMBL1158715, “Eremophilane-type sesquiterpene derivatives from Senecio aegyptius var. discoideus” (J Nat Prod, 2005).
